# V-ATPase pHluor: yeast V-ATPase proton transport regulation by pHLuorin. S. cerevisiae, pHLuorin cytosolic pH fluorescence. response, % at 10 µM. 350,000 tested, 0.37% active. AID 504577; in the data active means response mostly above about 7.3%, no sharp cut-off; inactive means mostly below about 5.4%; further: actives read high
# MPTP block: permeability transition pore inhibition | isolated mouse mitochondria, Ca2+ swelling absorbance, 30 min | inhibition, % at 10 µM | 360,000 tested, 1.4% active | AID 602449;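 active means inhibition of 50% or more, scaled per plate between neutral and stimulator controls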
# ADAM10 inh: inhibitors of human ADAM10; recombinant ADAM10, EDANS/DABCYL FRET peptide cleavage, 3 h; 370,000 tested, 0.62% active; AID 720582; inhibition, % at 7 µM;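 active means inhibition above a per-campaign cutoff equal to the mean of compounds falling between control-based bounds plus 3 SD, cut at about 20% in these data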
# Target sequence (O14672 214-748 limits assumed): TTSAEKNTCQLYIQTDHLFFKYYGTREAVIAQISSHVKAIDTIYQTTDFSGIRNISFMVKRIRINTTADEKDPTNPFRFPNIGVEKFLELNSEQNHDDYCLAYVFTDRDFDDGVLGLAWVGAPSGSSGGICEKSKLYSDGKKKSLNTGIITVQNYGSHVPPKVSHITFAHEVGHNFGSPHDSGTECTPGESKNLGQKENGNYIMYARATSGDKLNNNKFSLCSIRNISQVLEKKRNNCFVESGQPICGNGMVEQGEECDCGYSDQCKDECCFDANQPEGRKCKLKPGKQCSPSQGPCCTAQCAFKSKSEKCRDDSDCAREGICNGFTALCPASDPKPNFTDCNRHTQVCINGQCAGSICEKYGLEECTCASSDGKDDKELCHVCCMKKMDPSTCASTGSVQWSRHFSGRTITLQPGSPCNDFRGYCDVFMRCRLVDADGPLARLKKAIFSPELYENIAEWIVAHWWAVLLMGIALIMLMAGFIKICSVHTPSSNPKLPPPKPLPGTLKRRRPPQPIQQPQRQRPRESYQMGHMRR
# aDG glyco up: alpha-DG glycosylation activation; Pro5-aDG cells, alpha-DG glycosylation AlphaScreen (IIH6); 0% Pro5, 100% B10-LARGE cell signal; activation, % at 10 µM; 360,000 tested, 0.22% active; AID 624168;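 active means activation of at least 8% versus controls, or a plate z-score of at least 8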;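 further: Pro5 are CHO cells carrying HIG-tagged alpha-DG that lacks glycosylation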
# ADAM17 inh: inhibits human ADAM17 | recombinant ADAM17, EDANS/DABCYL FRET peptide cleavage | inhibition, % at 6.95 µM | P78536 | 370,000 tested, 0.83% active;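 active means inhibition above the mean of compounds lying between control limits plus 3 SD, set per campaign, cut at about 8.5% in these data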
# Lipid droplet: hepatic lipid droplet formation modulation; 240,000 tested, 0.4% active; AML12 mouse hepatocytes, oleate lipid droplets, BODIPY imaging; inhibition, % at 6.5 µM;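 active means lipid droplet intensity inhibited by at least 50%, with more than 500 cells counted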
#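 Assay system: AML12 mouse liver cells | Compound dosing: One dose, 6.5 µM compound | Read-out basis: Droplet intensity reduction, % inhibition | Measured by: Fluorescence imaging, 20x objective, two fields per well | Schedule: Overnight treatment with compound plus oleate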
# Lipid drop inh: hepatic lipid droplet formation inhibition, confirmed; shares compounds with Lipid droplet; AML12 mouse hepatocytes, BODIPY lipid droplet imaging; droplets induced with 100 µM oleic acid; inhibition, % at 5.2 µM; 870 tested, 65% active;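 active means inhibition of lipid droplet metric at least 50%, with more than 300 cells in each of four replicates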
# AML12 tox img: AML12 hepatocyte cytotoxicity (counter-screen); shares compounds with Lipid droplet; AML12 mouse hepatocytes, DAPI nuclear morphology cytotoxicity imaging; hits give high values; cells fed 100 µM oleate overnight; z-score at 5 µM; 870 tested, 3% active; AID 463200; in the data active means z-score above about 6.3;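 further: compound exposure lasted overnight at 37 °C before fixation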
# AML12 tox ATP: confirmation of cytotoxicity in AML12 mouse hepatocytes | shares compounds with Lipid droplet | AML12 mouse hepatocyte viability, ATP luminescence; cells loaded with 100 µM oleic acid | 530 tested, under 10 active | cytotoxicity, % at 50 µM;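 active means cytotoxicity above 50% in each of four replicates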;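 further: compound exposure lasted overnight at 37 °C before the ATP read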
# Numbers stand for hits; n = inactive; x = no result shown. Rows were chosen to be rich in hits. Some 3.1% of all compounds tested hit in one or more screens of this group.
SMILES,V-ATPase pHluor,MPTP block,ADAM10 inh,aDG glyco up,ADAM17 inh,Lipid droplet,Lipid drop inh,AML12 tox img,AML12 tox ATP
O=C(Cc1coc2ccc3ccccc3c12)NC1CCCc2ccccc21 (stereo unspecified),n,n,n,n,n,51.9,91.4,n,n
CCOc1cc2c(cc1OCC)C(c1ccc(OC)cc1)N(c1ccccc1)C(=O)C2 (stereo unspecified),n,n,n,n,n,51,60,n,n
O=C(CNCCC1=CCCCC1)Nc1ccccc1N1CCCCC1,n,n,n,n,n,103.0,n,n,x
CC1CCN(C(=O)c2ccc3c(c2NCCO)C(=O)c2ccccc2C3=O)CC1,n,n,n,n,n,68,109,n,n
O=C1C2C3C=CC(C3)C2C(=O)N1c1ccc(Cc2ccncc2)cc1 (stereo unspecified),n,n,n,n,n,x,x,x,x
COc1ccc2c(c1)O[C@@H](c1cccc(C(F)(F)F)c1)[C@H](OC(=O)NCCc1ccc(OC)c(OC)c1)C2=O,x,x,x,x,x,64,75,n,x
COC1=C[C@H](C(=O)N[C@H]2CCCC[C@@H]2NC(C)=O)[C@H](C)[C@@H](c2ccccc2)CC1=O,x,x,n,x,n,x,x,x,x
C/C(=N\Nc1nc(-c2ccccc2)cs1)c1cccs1,n,n,n,n,n,52,96,n,n
COc1cccc(OCC(=O)NNC(=O)c2cccs2)c1,n,n,n,n,n,x,x,x,x
C=CCn1c(SCC(=O)c2ccc(F)cc2)nnc1-c1ccc(F)cc1,x,x,n,x,n,x,x,x,x
CCCCCCCCN1CCS(=O)(=O)N(Cc2ccc(C(F)(F)F)cc2)C(C(=O)OC)C1 (stereo unspecified),x,x,n,x,n,x,x,x,x
O=C(OCC#CCSc1nnc(-c2ccccc2F)o1)c1ccc(F)cc1,x,x,n,x,n,x,x,x,x
Cc1cc(NC(=O)c2cc3ccccc3o2)cc(C)c1OCC(=O)N1CCOCC1,n,n,n,n,n,91,107,n,n
Cc1ccc(CNC(=O)O[C@H]2CC[C@@]34CCCN3C(=O)CCC[C@H]4C2)o1,x,x,n,x,n,x,x,x,x
CCCOc1ccccc1C(=O)N(Cc1ccc(C)o1)C1CCS(=O)(=O)C1 (stereo unspecified),n,n,n,n,n,65,78,n,n
Cc1ccc(C(=O)NCCc2nc3ccccc3[nH]2)cc1[N+](=O)[O-],n,n,n,n,n,82,94,n,n
O=C(O)c1ccc(NC(=O)c2cccc(N3C(=O)C4C5CCC(C5)C4C3=O)c2)cc1 (stereo unspecified),n,n,n,n,n,n,x,x,x
Clc1ccc(Nc2nc(NCCN3CCOCC3)nc(N3CCOCC3)n2)cc1,n,n,x,n,x,66,75,19,x
Cc1ccc(CNC(=O)c2ccc3nc4[nH]c5ccccc5c4nc3c2)cc1,x,x,n,x,n,55,91,n,x
CC(C)Cn1c(N)c(C(=O)COC(=O)c2cc(C3CC3)nc3ccccc23)c(=O)n(C)c1=O,x,x,n,x,n,74,85,n,x
COC(=O)c1ccc2c(c1)NC(=O)C(N(CC(C)C)CC(C)C)S2 (stereo unspecified),n,n,n,n,n,84,n,n,x
CC(C)CNS(=O)(=O)/C=C/c1cc2c(cc1CNC(=O)OC(C)(C)C)OCO2,x,x,n,x,n,x,x,x,x
COC(=O)c1ccc(NS(=O)(=O)c2ccc3c(c2)n(C)c(=O)n3C)cc1,n,n,n,n,n,53,n,n,x
CCOC(=O)CC[C@@H]1CC[C@]2(CCCN(C(=O)C(C)(C)C)C2)O1,x,x,n,x,n,x,x,x,x
CCOc1ccc(CCNC(=O)c2cc(C)nc3ccccc23)cc1OCC,n,n,n,n,n,62.2,70.8,n,n
SMILES,V-ATPase pHluor,MPTP block,ADAM10 inh,aDG glyco up,ADAM17 inh,Lipid droplet,Lipid drop inh,AML12 tox img,AML12 tox ATP
COc1ccc(-n2c(SCC(=O)NN=Cc3c(O)ccc4ccccc34)nnc2-c2ccc(C(C)(C)C)cc2)cc1,x,x,n,x,n,x,x,x,x
FC(F)(F)c1cccc(N2CCN(C3=Nc4ccccc4Sc4ccccc43)CC2)c1,x,x,n,x,n,x,x,x,x
COc1cccc(NC(=O)CCC(=O)Nc2cc(OC)c(NC(=O)c3cccs3)cc2OC)c1,n,n,n,n,n,79,110,n,n
CC(C)CN1C(=O)C[C@]2(C(=O)N(C)c3ccc(NS(=O)(=O)c4ccc(F)cc4)cc32)C1c1ccccc1 (stereo partly specified),x,x,n,x,n,x,x,x,x
CCN1CCN(c2cc(C(C)C)nc3c(-c4ccccc4)c(C)nn23)CC1,n,n,n,n,n,55,n,n,x
CCOC(=O)c1ccc(S(=O)(=O)Nc2ccc(N3CCOCC3)cc2)cc1,n,n,n,n,n,86,79,n,n
CCOc1ccc(CCNC(=O)CCNC(=O)c2ccccc2Cl)cc1OCC,n,n,n,n,n,67.7,88.0,n,n
O=C(c1ccc([N+](=O)[O-])cc1)N1CCc2ccccc2C1,n,n,n,n,n,n,x,x,x
Cc1ccc(C(=O)N(Cc2sccc2C)C2CCS(=O)(=O)C2)cc1 (stereo unspecified),n,n,n,n,n,n,x,x,x
O=C(C1=C[C@H](c2ccc(C(F)(F)F)cc2)C[C@H](OCc2ccc(CO)cc2)O1)N1CCN(Cc2ccc3c(c2)OCO3)CC1,n,n,n,n,n,n,x,x,x
CCOc1ccc(NS(=O)(=O)c2ccc(C(=O)N(CC)CC(=O)NCc3cccs3)cc2)cc1,n,n,n,n,n,78,98,n,n
CCc1ccc(-c2cc(C(=O)NCc3ccccn3)c3ccccc3n2)cc1,n,n,n,n,n,n,x,x,x
CCN1C(=O)/C(=C2\C=Cc3cc(C)ccc3N2CC)OC1=S,n,n,n,n,n,68,74,n,n
CC(C)(C)OC(=O)/C=C/[C@@H](CC1CCCC1)Sc1ccc(C(C)(C)C)cc1,x,x,n,x,n,x,x,x,x
CCN1C(=O)c2ccccc2Sc2ccc(C(=O)NCCC(C)C)cc21,n,n,n,n,n,95,98,n,x
Cc1ccc(S(=O)(=O)N/N=C/c2cccc3c2OCCO3)cc1,n,n,n,n,n,n,x,x,x
CCCCNC(=O)C1CCCN1C(=O)NCc1ccccc1OC (stereo unspecified),x,x,n,x,n,x,x,x,x
CC(C)c1cc(C(=O)N2CCCC(CCC(=O)NCc3ccccc3F)C2)n(C)n1 (stereo unspecified),n,n,n,n,n,51,n,n,x
O=C(CSCC(=O)N1CCCCC1)Nc1nc(-c2ccccc2)c(-c2ccccc2)s1,n,n,n,n,n,89,104,n,n
Oc1ccc2ccccc2c1N=Nc1ccccc1F,n,n,n,n,n,93,95,n,x
O=[N+]([O-])c1ccccc1N/N=C\c1ccccc1Cl,n,n,n,n,n,59.3,n,n,x

# High-throughput results deposited in PubChem by several laboratories.
